The record followed here is ChEMBL document CHEMBL1145272, “P2 pyridine N-oxide thrombin inhibitors: a novel peptidomimetic scaffold” (Bioorg Med Chem Lett, 2005).

As usually defined, the Ki is a dissociation constant, usually derived from enzyme kinetics or from competition with a known ligand. Lower therefore signals a stronger hold on the target. In general, Cmax refers to the maximum level reached in the sampled fluid or tissue. For orientation: half-life means the time needed for the level to fall by half in the phase considered. Read a low half-life as rapid decline.

For one data set, the target named is Prothrombin (Homo sapiens, UniProt P00734). Put plainly: Binding affinity against thrombin in human plasma. Type of data set: cell-free.
Data set [1] in a line: Maximal plasma concentration in dogs after 0.85 mg/kg oral dose. Type of data set: ADME, organism-based, Canis lupus familiaris. On the set-up: dose 0.85 mg/kg, route oral. Particulars: dog.
Data set [2] is described as follows: Half-life in dog plasma. The class given is ADME, organism-based, Canis lupus familiaris. The procedure, abridged:
(§1)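 Dogs were given the compound orally at 0.65, 0.7 or 0.95 mpk, with the dose differing by compound. Plasma was sampled to obtain the maximum concentration (Cmax, μM) and the plasma half-life (t1/2, h).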

The nature of data set [3]: Maximal plasma concentration in dogs after 0.65 mg/kg oral dose. Particulars: dog. On the set-up: dose 0.65 mg/kg, route oral. The class given is ADME, organism-based, Canis lupus familiaris. The procedure, abridged:
as §1

Data set [4] is described as follows: Maximal plasma concentration in dogs after 0.95 mg/kg oral dose. On the set-up: dose 0.95 mg/kg, route oral. The class given is ADME, organism-based, Canis lupus familiaris. Particulars: dog. The procedure, abridged:
as §1

The nature of data set [5]: Maximal plasma concentration in dogs after 0.7 mg/kg oral dose. Type of data set: ADME, organism-based, Canis lupus familiaris. Also noted: dose 0.7 mg/kg, route oral. Particulars: dog. The procedure, abridged:
as §1

Compound `N#Cc1ccc(NCC(F)(F)c2ccccn2)[n+]([O-])c1CC(=O)NCc1cc(Cl)ccc1-n1cnnn1` yielded an inhibition constant Ki on Prothrombin of 0.002 nM.
The compound `NCc1ccc(Cl)cc1C(CO)NC(=O)Cc1c(Cl)ccc(NCC(F)(F)c2ccccn2)[n+]1[O-]` (centres undefined) registered a Ki at Prothrombin of 0.48 nM. The compound also showed a peak concentration (Cmax) in data set [1] of 340 nM. The half-life in data set [2] is 1.5 h.
`NCc1ccc(Cl)cc1CNC(=O)Cc1cccc(NCC(F)(F)c2ccccn2)[n+]1[O-]` displayed a Ki at Prothrombin of 0.04 nM.
For the compound `NCc1ccc(Cl)cc1CNC(=O)Cc1c(Cl)ccc(N)[n+]1[O-]`, the Ki on Prothrombin amounted to 26 nM.
As to `O=C(Cc1c(Cl)ccc(NCC(F)(F)c2ccccn2)[n+]1[O-])NCc1ncccc1-n1cncn1`, the inhibitory constant (Ki) at Prothrombin worked out at 2.5 nM.
At Prothrombin, `NCc1ccccc1CNC(=O)Cc1c(Cl)ccc(NCC(F)(F)c2ccccn2)[n+]1[O-]` came in with a Ki of 0.4 nM. In data set [2], this compound gave a half-life of 1.5 h. The compound further displayed a peak concentration (Cmax) in data set [3] of 820 nM.
For the compound `O=C(Cc1cccc(NCC(F)(F)c2ccccn2)[n+]1[O-])NCc1cc(Cl)ccc1-n1cnnn1`, the Ki at Prothrombin is 0.14 nM.
Same read-out and setting: the value for `NCc1ccc(Cl)cc1CNC(=O)Cc1c(Cl)ccc(NCC(F)(F)c2ccccn2)[n+]1[O-]` was < 0.01 nM; that for `[O-][n+]1c(NCC(F)(F)c2ccccn2)ccc(Cl)c1CC(O)NCc1cccc(Cl)c1` (centres undefined) was 0.42 nM.
`C[C@H](NC(=O)Cc1c(Cl)ccc(NCC(F)(F)c2ccccn2)[n+]1[O-])c1cc(Cl)ccc1CN` came in with an inhibition constant (Ki) on Prothrombin of 3.2 nM. For the same compound, the half-life in data set [2] was 4.5 h. The compound also came in with a peak concentration (Cmax) in data set [4] of 2600 nM.
Turning to `C[C@@H](N)c1ccc(Cl)cc1CNC(=O)Cc1c(Cl)ccc(NCC(F)(F)c2ccccn2)[n+]1[O-]`, the Ki on Prothrombin worked out at 0.45 nM. Moreover, the concentration in data set [5] peaked (Cmax) at 100 nM. Moreover, the half-life in data set [2] is 2 h.
Compound `O=C(Cc1c(Cl)ccc(NCC(F)(F)c2ccccn2)[n+]1[O-])NCc1ncccc1F` displayed an inhibition constant Ki on Prothrombin of 6 nM.
`N#Cc1ccc(NCC(F)(F)c2ccccn2)[n+]([O-])c1CC(=O)NCc1ccccc1` had a Ki on Prothrombin of 150 nM.
The compound `N#Cc1ccc(NCC(F)(F)c2ccccn2)[n+]([O-])c1CC(O)NCc1cccc(Cl)c1` (centres undefined) yielded an inhibition constant (Ki) at Prothrombin of 0.08 nM.
Turning to `N#Cc1ccc(NCC(F)(F)c2ccccn2)[n+]([O-])c1CC(=O)NCc1ncccc1-n1cncn1`, the affinity at Prothrombin corresponds to a Ki of 0.23 nM.
Same read-out and setting: the value for `N#Cc1ccc(NCC(F)(F)c2ccccn2)[n+]([O-])c1CC(=O)NCc1cc(Cl)ccc1CN` was 0.001 nM.
On Prothrombin, `N#Cc1ccc(NCC(F)(F)c2ccccn2)[n+]([O-])c1CC(=O)NCc1ncccc1F` yielded a Ki of 1.5 nM.
As to `N#Cc1ccc(NCC(F)(F)c2ccccn2)[n+]([O-])c1CC(O)NCc1ccccc1CN` (centres undefined), the Ki at Prothrombin is < 0.01 nM.
On Prothrombin, `N#Cc1ccc(N)[n+]([O-])c1CC(=O)NCc1cc(Cl)ccc1-n1cnnn1` returned a Ki of 18 nM.
Compound `O=C(Cc1c(Cl)ccc(NCC(F)(F)c2ccccn2)[n+]1[O-])NCc1cc(Cl)ccc1-n1cncn1` showed a Ki at Prothrombin of 0.05 nM.
For the compound `O=C(Cc1c(Cl)ccc(NCC(F)(F)c2ccccn2)[n+]1[O-])NCc1ccccc1-n1cncn1`, the affinity at Prothrombin corresponds to a Ki of 2.6 nM.
For the compound `O=C(Cc1cccc(NCC(F)(F)c2ccccn2)[n+]1[O-])NCc1cc(Cl)ccc1-n1cncn1`, the Ki at Prothrombin turned out to be 1.5 nM.
Consider `C[C@H](N)c1ccc(Cl)cc1CNC(=O)Cc1c(Cl)ccc(NCC(F)(F)c2ccccn2)[n+]1[O-]`, for which the inhibition constant Ki on Prothrombin was 20 nM.
Regarding `Nc1ccc(Cl)c(CC(=O)NCc2cc(Cl)ccc2-n2cnnn2)[n+]1[O-]`, on Prothrombin, the inhibition constant (Ki) amounted to 140 nM.
In turn, `N#Cc1ccc(N)[n+]([O-])c1CC(=O)NCc1cc(Cl)ccc1CN` showed a Ki at Prothrombin of 10 nM.
`C[C@@H](NC(=O)Cc1c(Cl)ccc(NCC(F)(F)c2ccccn2)[n+]1[O-])c1cc(Cl)ccc1CN` returned an inhibition constant (Ki) at Prothrombin of 260 nM.
